In ChEMBL document CHEMBL1121471, “Synthesis and structure-activity relationships among alpha-adrenergic receptor agonists of the phenylethanolamine type” (J Med Chem, 1980) one finds Intrinsic, pD2 and Ratio data, which are given here for 24 compounds.

Assay [1] can be described thus: Intrinsic activity of the compound, which is expressed as the ratio of the maximum response to the maximum response to norepinephrine. The class given is functional. In a few lines: (§1)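 Helical strips of rat aorta (1.5–2 cm × 3–4 mm) were held in Krebs-Henseleit at 37 °C, gassed with 95% O2/5% CO2, at 2 g resting tension, and equilibrated about 2 h. Cumulative contraction curves were recorded isometrically, first for norepinephrine, then after washout and 1 h rest for the test agonist. pD2 (−log ED50) was derived by the Ariens–Van Rossum method. Intrinsic activity is the compound's maximum response divided by the norepinephrine maximum.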

The target in assay [2] is T1, Adrenergic receptor alpha (Rattus norvegicus) (UniProt P15823+P23944+P43140+P22086+P19328+P22909). As to the kind of experiment: Binding affinity to alpha adrenergic receptors in rat aorta. The class given is tissue-based. In a few lines:
as §1

In assay [3] the target is T1, Adrenergic receptor alpha (Rattus norvegicus). As to the kind of experiment: Ratio of maximum contraction of rat aorta elicited versus that elicited by noradrenaline (defined as intrinsic activity). The class given is functional, tissue-based. The method in brief: as §1

In the case of `Cc1ccc(C(O)CN)cc1O` (stereo not drawn), the Intrinsic in assay [1] came to 1.3. The compound further yielded a pD2 in assay [2] of 5.66.
Take `NCC(O)c1ccc(O)c(C2CCCCC2)c1` (stereo not drawn): the Ratio in assay [3] was 1.1. Also, the pD2 in assay [2] is 6.73.
For the compound `NCC(O)c1cccc(O)c1` (stereo not drawn), the Ratio in assay [3] is 1. In assay [2], the pD2 came to 8.21.
Take `NCC(O)c1ccc(O)cc1` (stereo not drawn): in assay [3], the Ratio was 1.1. This compound showed a pD2 in assay [2] of 6.08.
Turning to `CS(=O)(=O)Nc1ccc(C(O)CN)cc1O` (stereo not drawn), the Ratio in assay [3] came to 0.8. The compound also displayed a pD2 in assay [2] of 3.2.
Consider `CS(=O)(=O)Nc1cc(C(O)CN)ccc1O` (stereo not drawn), for which the Ratio in assay [3] was determined as 1.1. The compound also displayed a pD2 in assay [2] of 7.19.
On the same counts, the results for `NCC(O)c1ccc(C2CCCCC2)c(O)c1` (stereo not drawn) are 0.7 and 4.86.
On to `NC[C@H](O)c1ccc(O)c(O)c1`, for which the Ratio in assay [3] is 1. The compound also showed a pD2 in assay [2] of 8.8.
For the compound `NCC(O)c1ccc(Cl)c(O)c1` (stereo not drawn), the Ratio in assay [3] was 1.1. The same compound registered a pD2 in assay [2] of 6.35.
Regarding `Cc1cc(C(O)CN)ccc1O` (stereo not drawn), in assay [3], the Ratio was 1. For the same compound, in assay [2], the pD2 was determined as 5.96.
Take `CCc1ccc(C(O)CN)cc1O` (stereo not drawn): the Ratio in assay [3] is 1.1. In assay [2], this compound returned a pD2 of 5.2.
For `NCC(O)c1ccc(O)c(I)c1` (stereo not drawn), the Ratio in assay [3] came out at 0.9. The same compound showed a pD2 in assay [2] of 5.5.
Turning to `CC(C)c1ccc(C(O)CN)cc1O` (stereo not drawn), the Ratio in assay [3] is 0.7. Besides, in assay [2], the pD2 came to 5.
Turning to `NCC(O)c1ccc(Br)c(O)c1` (stereo not drawn), in assay [3], the Ratio was found to be 1. The same compound gave a pD2 in assay [2] of 5.58.
Turning to `CC(C)c1cc(C(O)CN)ccc1O` (stereo not drawn), the Ratio in assay [3] was 1.2. Besides, the pD2 in assay [2] is 6.53.
Consider `COC(=O)c1cc(C(O)CN)ccc1O` (stereo not drawn), for which the Ratio in assay [3] was found to be 0.9. Also, the pD2 in assay [2] amounted to 4.85.
With `NCC(O)c1ccc(O)c(F)c1` (stereo not drawn), in assay [3], the Ratio is 1. In assay [2], the pD2 turned out to be 6.78.
Regarding `NCC(O)c1ccc(O)c(C(=O)O)c1` (stereo not drawn), the Ratio in assay [3] was 1. The same compound had a pD2 in assay [2] of 4.07.
Regarding `NCC(O)c1ccc(I)c(O)c1` (stereo not drawn), in assay [3], the Ratio was 0.9. This compound came in with a pD2 in assay [2] of 4.99.
For the compound `CCc1cc(C(O)CN)ccc1O` (stereo not drawn), the Ratio in assay [3] worked out at 0.9. The pD2 in assay [2] was found to be 6.09.
In the same order, the values of `COc1ccc(C(O)CN)cc1O` (stereo not drawn) are 1 and 4.97.
On the same counts, the results for `NCC(O)c1ccc(O)c(Cl)c1` (stereo not drawn) are 1 and 5.85.
As for `COc1cc(C(O)CN)ccc1O` (stereo not drawn), the Ratio in assay [3] is 1.1. The compound also returned a pD2 in assay [2] of 6.23.
Consider `NCC(O)c1ccc(O)c(Br)c1` (stereo not drawn), for which the Ratio in assay [3] is 1.1. The compound further came in with a pD2 in assay [2] of 5.57.
